ChEMBL document CHEMBL3120115, “Synthesis and biological evaluation of 2-oxonicotinonitriles and 2-oxonicotinonitrile based nucleoside analogues” (Eur J Med Chem, 2014)

Tests used:
Bacillus subtilis = assay: Antimicrobial activity against Bacillus subtilis at 250 ug/disc after 48 hrs by well diffusion method; type: functional; conditions: read-out: DIZ
How it was run: (§1)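 Well diffusion assay. Bacteria were grown on nutrient agar and fungi on Czapek's-Dox agar; spores were inoculated into sterilized medium, dispersed and poured into plates. Compounds were dissolved in DMF at 250 mg/mL and loaded into 1 cm wells. Plates stood 24 h refrigerated for diffusion, then were incubated at 35 °C for 48 h (bacteria) or 28 °C for 5-7 days (fungi). Inhibition zone diameter was read in mm. DMF-only wells served as negative control.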

Escherichia coli = assay: Antimicrobial activity against Escherichia coli at 250 ug/disc after 48 hrs by well diffusion method; type: functional; conditions: read-out: DIZ; how it was run: as §1
Aspergillus viridinutans = assay: Antimicrobial activity against Aspergillus viridinutans at 250 ug/disc after 5 to 7 days by well diffusion method; type: functional; conditions: read-out: DIZ; how it was run: as §1
Aspergillus niger = assay: Antimicrobial activity against Aspergillus niger at 250 ug/disc after 5 to 7 days by well diffusion method; type: functional; conditions: read-out: DIZ; how it was run: as §1
West Nile virus = assay: Antiviral activity against West Nile virus by visual/neutral red test; type: functional, organism-based
SARS-CoV [1] = assay: Antiviral activity against SARS coronavirus by visual method; type: functional, organism-based; conditions: Severe acute respiratory syndrome-related coronavirus
[2] = Selectivity index, ratio of CC50 for cytotoxicity to EC50 for Influenza A virus H3N2; type: toxicity; conditions: read-out: Ratio CC50/EC50
How it was run: (§2)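 CC50 is the concentration at which 50% of cells die, and EC50 is the concentration inhibiting 50% of viral infection. SI is calculated as the CC50/EC50 ratio.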

[3] = Selectivity index, ratio of CC50 for cytotoxicity to EC50 for HSV1; type: toxicity; conditions: read-out: Ratio CC50/EC50; how it was run: as §2
Influenza B virus = assay: Antiviral activity against Influenza B virus by cytopathy assay; type: functional, organism-based
Hepatitis B virus = assay: Antiviral activity against Hepatitis B virus assessed as inhibition of viral infection by DNA virion assay; type: functional, organism-based
Influenza A virus [4] = assay: Antiviral activity against Influenza A virus H5N1 by cytopathy assay; type: functional, organism-based
Human alphaherpesvirus 1 = assay: Antiviral activity against HSV1 assessed as inhibition of viral infection; type: functional, organism-based
Influenza A virus [5] = assay: Antiviral activity against Influenza A virus H3N2 by cytopathy assay; type: functional, organism-based
[6] = Selectivity index, ratio of CC50 for cytotoxicity to EC50 for Influenza A virus H5N1; type: toxicity; conditions: read-out: Ratio CC50/EC50; how it was run: as §2
[7] = Selectivity index, ratio of CC50 for cytotoxicity to EC50 for SARS coronavirus; type: toxicity; conditions: read-out: Ratio CC50/EC50; how it was run: as §2
[8] = Selectivity index, ratio of CC50 for cytotoxicity to EC50 for HSV2; type: toxicity; conditions: read-out: Ratio CC50/EC50; how it was run: as §2
Hepatitis C virus = assay: Antiviral activity against Hepatitis C virus assessed as inhibition of viral infection by RNA replicon assay; type: functional, organism-based, Hepacivirus hominis
Human alphaherpesvirus 2 = assay: Antiviral activity against HSV2 assessed as inhibition of viral infection; type: functional, organism-based
SARS-CoV [9] = assay: Antiviral activity against SARS coronavirus by visual/neutral red test; type: functional, organism-based; conditions: Severe acute respiratory syndrome-related coronavirus
[10] = Selectivity index, ratio of CC50 for cytotoxicity to EC50 for Influenza B virus; type: toxicity; conditions: read-out: Ratio CC50/EC50; how it was run: as §2
Influenza A virus [11] = assay: Antiviral activity against Influenza A virus H1N1 by cytopathy assay; type: functional, organism-based
[12] = Selectivity index, ratio of CC50 for cytotoxicity to EC50 for Influenza A virus H1N1; type: toxicity; conditions: read-out: Ratio CC50/EC50; how it was run: as §2

| Structure (SMILES) | zone of inhibition at 250 µg/disc (Bacillus subtilis) [mm] | zone of inhibition at 250 µg/disc (Escherichia coli) [mm] | zone of inhibition at 250 µg/disc (Aspergillus viridinutans) [mm] | zone of inhibition at 250 µg/disc (Aspergillus niger) [mm] | EC50 (West Nile virus) [µM] | selectivity ratio [2] | selectivity ratio [3] | EC50 (Influenza B virus) [µM] | EC50 (Hepatitis B virus) [µM] | EC50 (Influenza A virus [4]) [µM] | EC50 (Human alphaherpesvirus 1) [µM] | EC50 (Influenza A virus [5]) [µM] | selectivity ratio [8] | EC50 (Hepatitis C virus) [µM] | EC50 (Human alphaherpesvirus 2) [µM] | EC50 (SARS-CoV [9]) [µM] | further results |
| --- | --- | --- | --- | --- | --- | --- | --- | --- | --- | --- | --- | --- | --- | --- | --- | --- | --- |
| CC(=O)OCCOCn1c(-c2cccs2)cc(-c2cccs2)c(C#N)c1=O | 10 | 0 | 7 | 8 |  |  |  |  |  |  |  |  |  |  |  |  |  |
| CC(=O)OC[C@H]1O[C@@H](n2c(-c3ccccn3)cc(-c3ccc(Cl)cc3)c(C#N)c2=O)[C@H](OC(C)=O)[C@@H](OC(C)=O)[C@@H]1OC(C)=O |  |  |  |  | > 5.1 | > 4.2 | 1 | > 3.2 | > 100 | 3.2 | > 300 | 24 | 1 | > 100 | > 300 |  | EC50 (SARS-CoV [1]): 8.3 µM; selectivity ratio [6]: 1.3; selectivity ratio [7]: 4.3 |
| CC(C)c1ccc(-c2cc(-c3cccs3)[nH]c(=O)c2C#N)cc1 |  |  |  |  | > 2.2 | > 4.5 | 1 | 46 | > 100 | 32 | > 300 | 22 | 1 | > 100 | > 300 | > 26 | selectivity ratio [10]: > 2.2; selectivity ratio [6]: > 3.1 |
| CC(C)c1ccc(-c2cc(-c3cccs3)n([C@@H]3O[C@H](CO)[C@H](O)[C@H](O)[C@H]3O)c(=O)c2C#N)cc1 | 3 | 5 | 6 |  |  |  |  |  |  |  |  |  |  |  |  |  |  |
| CN(C)C=O [DIMETHYLFORMAMIDE] | 0 | 0 | 0 | 0 |  |  |  |  |  |  |  |  |  |  |  |  |  |
| C=CCOc1nc(-c2ccccn2)cc(-c2ccc(Cl)cc2)c1C#N | 1 | 0 | 7 |  |  |  |  |  |  |  |  |  |  |  |  |  |  |
| CC(C)c1ccc(-c2cc(-c3cccs3)n(COCCO)c(=O)c2C#N)cc1 | 23 | 0 | 6 | 7 |  |  |  |  |  |  |  |  |  |  |  |  |  |
| CC(=O)OC[C@H]1O[C@@H](n2c(-c3cccs3)cc(-c3cccs3)c(C#N)c2=O)[C@H](OC(C)=O)[C@@H](OC(C)=O)[C@H]1OC(C)=O |  |  |  |  | > 3.6 |  | < 2.4 | > 12 | > 100 | > 19 | > 60 | > 32 | < 2.4 | > 100 | > 60 | 10 | EC50 (Influenza A virus [11]): > 28 µM; selectivity ratio [7]: 1.9 |
| CC1(C)O[C@@H]2C[C@H]3[C@@H]4C[C@H](F)C5=CC(=O)C=C[C@]5(C)[C@@]4(F)[C@@H](O)C[C@]3(C)[C@]2(C(=O)CO)O1 [FLUOCINOLONE ACETONIDE] |  |  | 31 | 22 |  |  |  |  |  |  |  |  |  |  |  |  |  |
| Nc1nc2c(ncn2COCCO)c(=O)[nH]1 [ACYCLOVIR] |  |  |  |  |  |  | > 30.3 |  |  |  | 3.3 |  | > 10.4 |  | 9.6 |  |  |
| CC(=O)OC[C@H]1O[C@@H](n2c(-c3cccs3)cc(-c3cccs3)c(C#N)c2=O)[C@H](OC(C)=O)[C@@H](OC(C)=O)[C@@H]1OC(C)=O | 2 | 0 | 6 | 8 | > 3 | > 2.5 | < 4 | 32 | > 100 | > 100 | > 60 | 40 | < 4 | > 100 | > 60 | > 32 | selectivity ratio [10]: 1 |
| N#Cc1c(-c2ccc(Cl)cc2)cc(-c2ccccn2)[nH]c1=O |  |  |  |  | > 2.2 |  | 1 | > 36 | > 100 | > 100 | > 300 | > 2.6 | 1 | > 100 | > 300 | > 0.32 | EC50 (Influenza A virus [11]): 26 µM; selectivity ratio [12]: > 3.8 |
| NC(=O)c1ncn([C@@H]2O[C@H](CO)[C@@H](O)[C@H]2O)n1 [RIBAVIRIN] |  |  |  |  |  | > 160 |  | 2.4 |  | 4.2 |  | 2 |  |  |  |  | EC50 (Influenza A virus [11]): 10 µM; selectivity ratio [10]: > 130; selectivity ratio [12]: > 32; selectivity ratio [6]: > 76 |
